Laboratory results reported in ChEMBL document CHEMBL1137803, “A novel anti-HIV macrocyclic peptide from Palicourea condensata” (J Nat Prod, 2001).
Where a SMILES comes first, the peptide text is derived from it. Bridges are numbered along the chain shown (N, C = ends).

Tested on: Human immunodeficiency virus 1
Assay: Antiviral activity against HIV1 RF infected in human CEM-SS cells assessed as inhibition of virus induced cytopathic effect by XTT assay
Assay type: functional, organism-based
Settings: Human immunodeficiency virus 1, RF
How it was run: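 HIV-1RF infection of CEM-SS, a human T-lymphoblastoid cell line, in vitro; inhibition of virus-induced cytopathic effects read out and reported as EC50 in µM.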

| SMILES | EC50 |
| --- | --- |
| CC[C@H](C)[C@@H]1NC(=O)[C@@H]2CSSC[C@@H]3NC(=O)[C@H](C(C)C)NC(=O)[C@H](CCCCN)NC(=O)[C@H](CC(N)=O)NC(=O)[C@H](CCCCN)NC(=O)[C@@H]4CSSC[C@H](NC(=O)[C@H](CO)NC(=O)[C@H](CCC(=O)O)NC(=O)CNC(=O)[C@H](CSSC[C@H](NC(=O)CNC(=O)[C@H](CC(C)C)NC(=O)[C@H](C)NC(=O)[C@H](C)NC(=O)[C@H](CO)NC1=O)C(=O)N[C@@H](CO)C(=O)N4)NC(=O)[C@@H]1CCCN1C(=O)[C@H]([C@@H](C)CC)NC(=O)CNC(=O)[C@H](CC(N)=O)NC(=O)[C@H](CCCNC(=N)N)NC(=O)[C@H](Cc1ccc(O)cc1)NC3=O)C(=O)N[C@@H](C(C)C)C(=O)N[C@@H](Cc1c[nH]c3ccccc13)C(=O)N[C@@H]([C@@H](C)CC)C(=O)N1CCC[C@H]1C(=O)N2 [CIRCULIN A] (cyclo(AALGCSCKNKVCYRNGIPCGESCVWIPCIS); disulfide 5-19, 7-23, 12-28) | 0.05 µM |
| CC[C@H](C)[C@@H]1NC(=O)[C@H](C)NC(=O)[C@H](C)NC(=O)[C@H](CO)NC(=O)[C@H]([C@@H](C)CC)NC(=O)[C@@H]2CSSC[C@@H]3NC(=O)[C@H](C(C)C)NC(=O)[C@H](CCCCN)NC(=O)[C@H](CC(N)=O)NC(=O)[C@H](CCCCN)NC(=O)[C@@H]4CSSC[C@H](NC(=O)[C@H](CO)NC(=O)[C@H](CCC(=O)O)NC(=O)CNC(=O)[C@H](CSSC[C@H](NC(=O)CNC1=O)C(=O)N[C@@H](CO)C(=O)N4)NC(=O)[C@@H]1CCCN1C(=O)[C@H]([C@@H](C)CC)NC(=O)[C@H](C(C)C)NC(=O)CNC(=O)[C@H](CC(N)=O)NC(=O)[C@H](CCCNC(=N)N)NC(=O)[C@H](Cc1ccc(O)cc1)NC3=O)C(=O)N[C@@H](C(C)C)C(=O)N[C@@H](Cc1ccccc1)C(=O)N[C@@H]([C@@H](C)CC)C(=O)N1CCC[C@H]1C(=O)N2 [CYCLOVIOLIN A] (cyclo(AAIGCSCKNKVCYRNGVIPCGESCVFIPCIS); disulfide 5-20, 7-24, 12-29) | 0.05 µM |
| CC[C@H](C)[C@@H]1NC(=O)[C@@H]2CSSC[C@@H]3NC(=O)[C@H](C(C)C)NC(=O)[C@H](CCCCN)NC(=O)[C@H](CC(N)=O)NC(=O)[C@H](CCCCN)NC(=O)[C@@H]4CSSC[C@H](NC(=O)[C@H](CO)NC(=O)[C@H](CCC(=O)O)NC(=O)CNC(=O)[C@H](CSSC[C@H](NC(=O)CNC(=O)[C@H](CC(C)C)NC(=O)[C@H](CC(C)C)NC(=O)[C@H]([C@@H](C)O)NC(=O)[C@H](CO)NC1=O)C(=O)N[C@@H](CO)C(=O)N4)NC(=O)[C@@H]1CCCN1C(=O)[C@H]([C@@H](C)CC)NC(=O)[C@H](C(C)C)NC(=O)CNC(=O)[C@H](CC(N)=O)NC(=O)[C@H](CCCNC(=N)N)NC(=O)[C@H](Cc1ccc(O)cc1)NC3=O)C(=O)N[C@@H](C(C)C)C(=O)N[C@@H](Cc1ccccc1)C(=O)N[C@@H]([C@@H](C)CC)C(=O)N1CCC[C@H]1C(=O)N2 [CIRCULIN B] (cyclo(CGESCVFIPCISTLLGCSCKNKVCYRNGVIP); disulfide 1-17, 5-19, 10-24) | 0.05 µM |
| CC[C@H](C)[C@@H]1NC(=O)[C@H](C)NC(=O)[C@H](C)NC(=O)[C@H](CO)NC(=O)[C@H]([C@@H](C)CC)NC(=O)[C@@H]2CSSC[C@@H]3NC(=O)[C@H](C(C)C)NC(=O)[C@H](CCCCN)NC(=O)[C@H](CC(N)=O)NC(=O)[C@H](CCCCN)NC(=O)[C@@H]4CSSC[C@H](NC(=O)[C@H](CO)NC(=O)[C@H](CCC(=O)O)NC(=O)CNC(=O)[C@H](CSSC[C@H](NC(=O)CNC1=O)C(=O)N[C@@H](CO)C(=O)N4)NC(=O)[C@@H]1CCCN1C(=O)[C@H](Cc1ccccc1)NC(=O)CNC(=O)[C@H](CC(N)=O)NC(=O)[C@H](CCCNC(=N)N)NC(=O)[C@H](Cc1ccc(O)cc1)NC3=O)C(=O)N[C@@H](C(C)C)C(=O)N[C@@H](Cc1ccccc1)C(=O)N[C@@H]([C@@H](C)CC)C(=O)N1CCC[C@H]1C(=O)N2 [CYCLOVIOLIN D] (cyclo(AAIGCSCKNKVCYRNGFPCGESCVFIPCIS); disulfide 5-19, 7-23, 12-28) | 0.05 µM |
| CC(C)C[C@@H]1NC(=O)[C@H](C(C)C)NC(=O)[C@H](Cc2ccc(O)cc2)NC(=O)[C@@H]2CSSC[C@@H]3NC(=O)[C@H]([C@@H](C)O)NC(=O)[C@@H]4CSSC[C@H](NC(=O)[C@H](C)NC(=O)[C@H]([C@@H](C)O)NC(=O)CNC(=O)[C@H](CC(N)=O)NC(=O)[C@H](CCCCN)NC(=O)[C@H](Cc5ccccc5)NC(=O)[C@H](CSSC[C@H](NC(=O)[C@@H]5CCCN5C1=O)C(=O)N[C@@H](Cc1ccccc1)C(=O)N[C@@H]([C@@H](C)O)C(=O)N[C@@H](C(C)C)C(=O)NCC(=O)N4)NC(=O)[C@H](CCC(N)=O)NC(=O)[C@H](CO)NC(=O)[C@H](CO)NC(=O)[C@H]([C@@H](C)O)NC3=O)C(=O)NCC(=O)N[C@@H](CCC(=O)O)C(=O)N[C@@H](CO)C(=O)N2 [CYCLOVIOLIN B] (cyclo(ACGESCYVLPCFTVGCTCTSSQCFKNGT); disulfide 2-16, 6-18, 11-23) | 0.05 µM |
| CC[C@H](C)[C@@H]1NC(=O)CNC(=O)[C@H](CC(N)=O)NC(=O)[C@H](CCCNC(=N)N)NC(=O)[C@H](Cc2ccc(O)cc2)NC(=O)[C@@H]2CSSC[C@@H]3NC(=O)[C@@H]4CCCN4C(=O)[C@H]([C@@H](C)CC)NC(=O)[C@H](Cc4ccccc4)NC(=O)[C@H](C(C)C)NC(=O)[C@@H]4CSSC[C@H](NC(=O)[C@H](CO)NC(=O)[C@H](CSSC[C@H](NC(=O)[C@@H]5CCCN5C1=O)C(=O)NCC(=O)N[C@@H](CCC(=O)O)C(=O)N[C@@H](CO)C(=O)N4)NC(=O)CNC(=O)[C@H](C)NC(=O)[C@H](C(C)C)NC(=O)[C@H]([C@@H](C)O)NC(=O)[C@H]([C@@H](C)O)NC(=O)[C@H](CC(C)C)NC3=O)C(=O)N[C@@H](CCCCN)C(=O)N[C@@H](CC(N)=O)C(=O)N[C@@H](CCCCN)C(=O)N[C@@H](C(C)C)C(=O)N2 [CYCLOVIOLIN C] (cyclo(AGCSCKNKVCYRNGIPCGESCVFIPCLTTV); disulfide 3-17, 5-21, 10-26) | 0.05 µM |
| CC[C@H](C)[C@@H]1NC(=O)[C@H](CCCCN)NC(=O)[C@H](CC(=O)O)NC(=O)[C@H](Cc2cnc[nH]2)NC(=O)[C@H](Cc2ccc(O)cc2)NC(=O)[C@@H]2CSSC[C@@H]3NC(=O)[C@@H]4CCCN4C(=O)[C@H]([C@@H](C)CC)NC(=O)[C@H](Cc4c[nH]c5ccccc45)NC(=O)[C@H](C(C)C)NC(=O)[C@@H]4CSSC[C@H](NC(=O)[C@H](CCCCN)NC(=O)[C@H](CSSC[C@H](NC(=O)[C@@H]5CCCN5C1=O)C(=O)NCC(=O)N[C@@H](CCC(=O)O)C(=O)N[C@@H](CO)C(=O)N4)NC(=O)[C@H](CC(N)=O)NC(=O)[C@H](Cc1ccccc1)NC(=O)[C@H](C(C)C)NC(=O)[C@H](CO)NC(=O)[C@H]([C@@H](C)O)NC(=O)[C@H](CC(C)C)NC3=O)C(=O)N[C@@H](CCC(=O)O)C(=O)N[C@@H](CC(N)=O)C(=O)N[C@@H](CCCCN)C(=O)N[C@@H](C(C)C)C(=O)N2 [CIRCULIN E] (cyclo(CENKVCYHDKIPCGESCVWIPCLTSVFNCK); disulfide 1-17, 6-22, 13-29) | 0.05 µM |
| CC[C@H](C)[C@@H]1NC(=O)[C@H](CO)NC(=O)[C@H]([C@@H](C)O)NC(=O)[C@H](Cc2ccc(O)cc2)NC(=O)[C@@H]2CSSC[C@@H]3NC(=O)[C@H](C(C)C)NC(=O)[C@H](CCCCN)NC(=O)[C@H](CC(N)=O)NC(=O)[C@H](CCC(=O)O)NC(=O)[C@@H]4CSSC[C@H](NC(=O)[C@H](CO)NC(=O)[C@H](CCC(=O)O)NC(=O)CNC(=O)[C@H](CSSC[C@H](NC(=O)[C@H](CC(N)=O)NC(=O)[C@H](Cc5ccccc5)NC1=O)C(=O)N[C@@H](CCCCN)C(=O)N4)NC(=O)[C@@H]1CCCN1C(=O)[C@H]([C@@H](C)CC)NC(=O)[C@H](CCCCN)NC(=O)[C@H](CC(=O)O)NC(=O)[C@H](Cc1cnc[nH]1)NC(=O)[C@H](Cc1ccc(O)cc1)NC3=O)C(=O)N[C@@H](C(C)C)C(=O)N[C@@H](Cc1c[nH]c3ccccc13)C(=O)N[C@@H]([C@@H](C)CC)C(=O)N1CCC[C@H]1C(=O)N2 [CIRCULIN D] (cyclo(CENKVCYHDKIPCGESCVWIPCYTSIFNCK); disulfide 1-17, 6-22, 13-29) | 0.05 µM |
| CC[C@H](C)[C@@H]1NC(=O)[C@@H]2CSSC[C@@H]3NC(=O)[C@H](C(C)C)NC(=O)[C@H](CCCCN)NC(=O)[C@H](CO)NC(=O)[C@H](CCCCN)NC(=O)[C@@H]4CSSC[C@H](NC(=O)[C@H](CO)NC(=O)[C@H](CCC(=O)O)NC(=O)CNC(=O)[C@H](CSSC[C@H](NC(=O)CNC(=O)[C@H](C)NC(=O)[C@H](C(C)C)NC(=O)[C@H](CO)NC(=O)[C@H]([C@@H](C)O)NC1=O)C(=O)N[C@@H](CO)C(=O)N4)NC(=O)[C@@H]1CCCN1C(=O)[C@H]([C@@H](C)CC)NC(=O)CNC(=O)[C@H](CC(N)=O)NC(=O)[C@H](CCCNC(=N)N)NC(=O)[C@H](Cc1ccc(O)cc1)NC3=O)C(=O)N[C@@H](C(C)C)C(=O)N[C@@H](Cc1ccccc1)C(=O)N[C@@H]([C@@H](C)CC)C(=O)N1CCC[C@H]1C(=O)N2 [CIRCULIN C] (cyclo(AGCSCKSKVCYRNGIPCGESCVFIPCITSV); disulfide 3-17, 5-21, 10-26) | 0.05 µM |
| CC[C@H](C)[C@@H]1NC(=O)[C@H](C)NC(=O)[C@H](C)NC(=O)[C@H](CO)NC(=O)[C@H]([C@@H](C)CC)NC(=O)[C@@H]2CSSC[C@@H]3NC(=O)[C@H](C(C)C)NC(=O)[C@H](CCCCN)NC(=O)[C@H](CC(N)=O)NC(=O)[C@H](CCCCN)NC(=O)[C@@H]4CSSC[C@H](NC(=O)[C@H](CO)NC(=O)[C@H](CCC(=O)O)NC(=O)CNC(=O)[C@H](CSSC[C@H](NC(=O)CNC1=O)C(=O)N[C@@H](CO)C(=O)N4)NC(=O)[C@@H]1CCCN1C(=O)[C@H]([C@@H](C)CC)NC(=O)[C@H](C)NC(=O)[C@H](CCCNC(=N)N)NC(=O)[C@H](Cc1ccc(O)cc1)NC3=O)C(=O)N[C@@H](C(C)C)C(=O)N[C@@H](Cc1c[nH]c3ccccc13)C(=O)N[C@@H]([C@@H](C)CC)C(=O)N1CCC[C@H]1C(=O)N2 [CIRCULIN F] (cyclo(AAIGCSCKNKVCYRAIPCGESCVWIPCIS); disulfide 5-18, 7-22, 12-27) | 0.05 µM |
